Compound activity as filed in PubChem BioAssay.
Sampled rows, rich in hits. Any-hit rate of the full collection: about 3.9%.
HTR2A ag = activates the mouse 5-HT2A serotonin receptor | P35363 | CHO-K1 mHTR2A beta-arrestin complementation, luminescence; percent of 30 µM serotonin response | activation, % at 7.6 µM | actives 0.66% (n = 360,000) | AID 624169;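 active = activation above a run cutoff, the mean activation of all tested compounds plus 3 SD, cut at about 14% in these data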
M1 PAM = potentiates human M1 receptor response to acetylcholine. activation, % at 3 µM. actives 0.088% (n = 360,000). AID 588819. P11229. CHO-K1 hM1, Fluo-8 calcium fluorescence, ACh EC20; 0% = ACh EC20, 100% = maximal ACh; in the data active = activation above about 19%, passing the limit was not always enough
CHRM1 agonist = agonists of human M1 muscarinic receptor; P11229; CHO-K1 hM1, Fluo-8 calcium fluorescence, agonist mode; 0% DMSO, 100% acetylcholine EC100; actives 0.33% (n = 360,000); AID 588814; activation, % at 3 µM;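 active = activation above the run's mean compound activation plus 3 SD, cut at about 16% in these data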;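 note: peak over basal fluorescence ratio within a 140 s kinetic read after compound addition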
TAAR1 agonist = agonists of human TAAR1; CHO RD-HGA16 TAAR1, Fluo-8 calcium fluorescence; vehicle wells 0%, saturating PEA agonist 100%; activation, % at 3 µM; Q96RJ0; actives 0.99% (n = 360,000);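 active = activation above the mean activation of all test compounds in the run plus 3 SD, cut at about 38% in these data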
Target sequence (Q96RJ0 whole entry, looked up): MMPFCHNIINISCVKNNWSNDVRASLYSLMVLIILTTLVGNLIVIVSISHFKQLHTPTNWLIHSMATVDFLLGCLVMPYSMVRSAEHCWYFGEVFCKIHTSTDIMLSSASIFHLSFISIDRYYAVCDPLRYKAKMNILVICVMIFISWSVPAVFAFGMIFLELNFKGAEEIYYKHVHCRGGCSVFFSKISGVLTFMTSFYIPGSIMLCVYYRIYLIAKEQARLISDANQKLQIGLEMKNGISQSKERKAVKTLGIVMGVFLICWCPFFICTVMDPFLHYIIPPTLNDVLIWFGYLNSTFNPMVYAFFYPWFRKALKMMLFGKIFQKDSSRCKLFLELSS
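Test system: RD-HGA16 (CHO) cells co-expressing Gα16 and hTAAR1 / Benchmarks: DMSO vehicle as 0%, PEA at EC100 as 100% / Repeats: no replicates (n 1) / Measure: % activation from peak over basal fluorescence ratio, DMSO-to-PEA scaled / Timing: 17-24 h plating, Fluo-8 75 min 37 °C, 30 min RT / Technique: kinetic Fluo-8 calcium fluorescence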
TAAR1 antagonist = human TAAR1 antagonism. Q96RJ0. CHO RD-HGA16 TAAR1, Fluo-8 calcium fluorescence, antagonist. inhibition, % at 3 µM. actives 1.5% (n = 360,000);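 active = inhibition above a per-plate cutoff, the mean inhibition of test compounds on that plate plus 3 SD, cut at about 49% in these data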
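Test system – hTAAR1-expressing CHO RD-HGA16 cells, Gα16-coupled · Reagent – β-PEA at EC80 concentration, post-compound challenge · Compound dosing – 3 µM, single point · Timing – 140 s kinetic read after compound, 140 s after agonist · Detection – Fluo-8 intracellular calcium dye fluorescence, real-time kinetic reads · Control set – DMSO and EC80 PEA controls · Repeats – n of 1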
M1 antag = blocks human M1 muscarinic receptor | P11229 | CHO-K1 hM1, Fluo-8 calcium fluorescence, ACh EC80 antagonist | inhibition, % at 3 µM | actives 1.3% (n = 360,000);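 active = percent inhibition above its own plate's cutoff, namely the mean of that plate's compound wells plus 3 SD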;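 note: peak over basal fluorescence ratio during 140 s after agonist addition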
nonsel antag count = nonselective antagonism, TAAR1 counter-screen; shares compounds with TAAR1 antagonist; counterscreen cell line, calcium fluorescence, antagonist mode; inhibition, % at 3 µM; actives 77% (n = 2,400); AID 651780; in the data active = inhibition above about 22%;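 note: CHO-Ga16 host cells stimulated with ATP at an EC80 level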
TAAR1 ant conf = confirmation of human TAAR1 antagonists; inhibition, % at 3 µM; shares compounds with TAAR1 antagonist; TAAR1-expressing cells, fluorescence antagonist read-out; AID 651785; actives 40% (n = 2,400); in the data active = inhibition above about 49%;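 note: CHO-Ga16 host cells challenged with agonist PEA near its EC80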
Ga16 nonsel ag = counter-screen for TAAR1 antagonists: nonselective Ga16 agonists | AID 651953 | shares compounds with TAAR1 antagonist | Ga16-expressing cells, calcium fluorescence, agonist counterscreen | activation, % at 3 µM | actives 18% (n = 2,400); in the data active = activation above about 12%
TAAR1 ag count = activates human TAAR1 in antagonist counter-screen; shares compounds with TAAR1 antagonist; hTAAR1 cell line, fluorescence activation, agonist mode; activation, % at 3 µM; actives 2% (n = 2,400); in the data active = activation above about 37%;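 note: CHO cells stably expressing TAAR1 with calcium dye readout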
Large screens that a line does not name were inactive (follow-up assays come after a bar, where shown).

CCC1(CC)NC(=O)N(CC(=O)OCC(=O)Nc2ccccc2[N+](=O)[O-])C1=O	TAAR1 antagonist 68 | nonsel antag count 23 | TAAR1 ant conf 52 | Ga16 nonsel ag 12 | TAAR1 ag count inactive
Cc1cc(C)nc(OC(=O)c2c(Cl)cc(Cl)cc2Cl)n1	none
CCc1cccc2c(C(=O)COC(=O)c3nn(C)c(=O)c4ccccc34)c[nH]c12	TAAR1 antagonist 58 | nonsel antag count 37 | TAAR1 ant conf inactive | Ga16 nonsel ag 14 | TAAR1 ag count inactive
CCN1/C(=C/C=C/c2sc3ccccc3[n+]2CC)Sc2ccccc21	none (no result: TAAR1 agonist, TAAR1 antagonist)
CCN1CCN(Cc2ccc(NC(=O)c3ccc(C)c(NC(=O)C(=O)c4c[nH]c5ccccc45)c3)cc2C(F)(F)F)CC1	TAAR1 antagonist 78.5 | nonsel antag count 45.8 | TAAR1 ant conf inactive | Ga16 nonsel ag inactive | TAAR1 ag count inactive
CCOC(=O)c1ncccc1NC(=O)CC(=O)Nc1cccnc1C(=O)OCC	none
COc1cc(NC(=O)CCc2c(C)noc2C)c(C(=O)O)cc1OC	none
COc1ccccc1CN(C)C(=O)c1cc(-c2cc(OC)c(OC)c(OC)c2)nc2ccccc12	TAAR1 antagonist 61.2 | nonsel antag count 35.3 | TAAR1 ant conf 53.5 | Ga16 nonsel ag inactive | TAAR1 ag count inactive
Cc1ccc(S(=O)(=O)/N=C(\CCl)N2CCOCC2)cc1	none
C[C@]12C(=O)N(c3ccc(Br)cc3)C(=O)N1[C@H]1c3ccccc3OC[C@@H]1[C@H]2c1ccccc1	none
Cc1cccc(C(=O)NNC(=O)c2ccccc2)c1	none
COc1ccc(-c2cc(C(=O)N(C)Cc3ccccc3F)c3ccccc3n2)cc1OC	TAAR1 antagonist 77.9, M1 antag 40.1 | nonsel antag count 28.3 | TAAR1 ant conf inactive | Ga16 nonsel ag inactive | TAAR1 ag count inactive
COc1ccc(-c2[nH]c(-c3ccccc3)nc2SCC(=O)Nc2nccs2)cc1	TAAR1 antagonist 49 | nonsel antag count inactive | TAAR1 ant conf inactive | Ga16 nonsel ag inactive | TAAR1 ag count inactive
CCOc1ccc(CSC(=N)N)cc1	none
CC(C)(C)OC(=O)C[C@@H]1C/C=C\C[C@@H](CC(=O)N[C@H](CO)Cc2ccccc2)C(=O)NC[C@H](c2ccccc2)OC1=O	TAAR1 antagonist 53 | nonsel antag count 23 | TAAR1 ant conf inactive | Ga16 nonsel ag inactive | TAAR1 ag count inactive
CC(C)(C)OC(=O)C[C@@H]1C/C=C\C[C@@H](CC(=O)N[C@H](CO)Cc2ccccc2)C(=O)N2CCC[C@H]2COC1=O	TAAR1 antagonist 67 | nonsel antag count 30 | TAAR1 ant conf 50 | Ga16 nonsel ag 12 | TAAR1 ag count inactive
Cc1cccc(OCC(=O)Nc2cccc(-c3nnc(-c4ccccc4)o3)c2)c1C	TAAR1 antagonist 69 | nonsel antag count 32 | TAAR1 ant conf 60 | Ga16 nonsel ag inactive | TAAR1 ag count inactive
CCCCc1c(-c2ccccc2OC)ncn1Cc1ccc(OC)cc1	none (no result: HTR2A ag, M1 PAM, CHRM1 agonist, M1 antag)
CCCc1cc(C(=O)N2CCCC(C(=O)c3cc(C)c(OC)c(C)c3)C2)n(C)n1 (configuration not stated)	none
